Screens from PubChem BioAssay.
Sampled rows, rich in hits. Any-hit rate of the full collection: about 3.7%.
Exocytosis inh – lytic granule exocytosis inhibition; 360,000 compounds, 0.66% hits; inhibition, % at 10 µM; TALL-104 LAMP-1 surface exposure, flow cytometry; cells stimulated with thapsigargin and PMA;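 active means inhibition above about 55%, limit read from the data; inconclusive means no clear call, values can overlap the other calls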
EBI2 block – antagonists of human EBI2 receptor | EBI2 beta-arrestin recruitment, luminescence, 7a,25-OHC stimulated | inhibition, % at 5 µM | P32249 | 360,000 compounds, 0.81% hits; in the data active means inhibition above about 38%;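 further: enzyme fragment complementation signal reports receptor beta-arrestin coupling in cells; 0% = agonist plus DMSO wells and 100% = wells without agonist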
MC4R ag barr – agonists of human melanocortin 4 receptor (MC4R) beta-arrestin | U2OS MC4R beta-arrestin complementation, luminescence; percent of melanotan II response, DMSO zero | activation, % at 8.9 µM | 360,000 compounds, 0.98% hits;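 active means activation above a per-plate cutoff, the mean activation of sample wells on that plate plus 3 SD, cut at about 8% in these data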
Target sequence (P32245 whole entry, looked up): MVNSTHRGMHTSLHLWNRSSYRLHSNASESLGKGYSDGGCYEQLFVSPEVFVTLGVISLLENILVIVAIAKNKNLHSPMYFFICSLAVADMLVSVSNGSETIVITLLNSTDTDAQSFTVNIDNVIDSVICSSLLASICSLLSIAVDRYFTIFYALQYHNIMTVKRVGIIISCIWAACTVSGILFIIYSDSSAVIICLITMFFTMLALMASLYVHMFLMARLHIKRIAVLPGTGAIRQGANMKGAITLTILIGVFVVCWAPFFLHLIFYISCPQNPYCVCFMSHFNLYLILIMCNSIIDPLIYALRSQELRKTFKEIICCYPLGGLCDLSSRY
MC4R antagonist – blocks human MC4R cAMP signaling; P32245; MC4R-expressing cells, MTII-stimulated cAMP, LANCE TR-FRET; 360,000 compounds, 0.48% hits; inhibition, % at 6.5 µM; AID 540295;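 active means inhibition above its plate's cutoff, the mean of tested wells on that plate plus 3 SD, cut at about 29% in these data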;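 further: 0% = Melanotan II alone and 100% = Melanotan II plus saturating MCL0020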
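System: U2OS cells stably expressing human melanocortin 4 receptor (MC4R). Reagent: Melanotan II challenge after compound preincubation. Doses: 6.5 µM. Times: 30-min compound, 1-h challenge, 1-h detection, room temperature. Measured by: TR-FRET with Eu-cAMP and labeled anti-cAMP, 671 nm. Replicates: singlicate.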
Myeloid diff 2 – compounds promoting myeloid differentiation; ER-HoxA9 myeloid progenitors, lysozyme-GFP differentiation, flow cytometry; calls only at 10 µM; 360,000 compounds, 1% hits;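 active means normalized GFP-positive differentiation at or above the plate's own cutoff, the solvent-only control mean plus 3 SD; inconclusive means no clear call, values can overlap the other calls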;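 further: cells exposed to compound for four days before flow analysis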
* marks the source's active call; other numbers are inactive results; i = inactive; ? = inconclusive; / = no result given; + = active, no number.

SMILES | Exocytosis inh | EBI2 block | MC4R ag barr | MC4R antagonist | Myeloid diff 2
COc1ccc(NC(=O)NCCCCc2ccccc2)cc1 | 0 | 4 | 0 | 11 | i
CN(C)c1nccc(Nc2ccccc2)c1C#N | -4 | -2 | -2 | -7 | i
CCOC(=O)c1oc2ccccc2c1NC(=O)CN1CCOCC1 | -1 | 7 | 5 | 11 | i
COc1ccc(C2CC(c3ccc4ccccc4c3)=NN2C(=O)CNC2CCCCC2)cc1 (stereo not drawn) | 45 | 6 | 8.5* | 2 | i
CCC(=O)NC1=C(Nc2ccc(N)cc2)C(=O)c2ccccc2C1=O | -1 | -21 | -1 | -42 | +
COc1cccc(C2c3cc4c(cc3OC(N3CCOCC3)C2C)OCO4)c1O (stereo not drawn) | 1 | 20 | -1 | 1 | +
Cc1ccc(OCC(=O)Oc2cccc(C)c2)cc1 | 1 | -4 | 1 | -5 | i
CCOc1cc(/C=C/C(=O)c2ccc3c(c2)OCCO3)ccc1OCC(=O)N(C)C | 1 | -19 | 1 | 3 | +
COc1ccc(CN(C)C(=O)c2ccc(COc3ccccc3)cc2)c(OC)c1 | 18 | 14 | 0 | -2 | i
Cn1cc([N+](=O)[O-])c(C(=O)Nc2ccc(-c3nc4ccccc4o3)cc2)n1 | 0 | -4 | 13* | 7 | i
CCn1c(=NC(=O)CCS(=O)(=O)c2ccccc2)sc2cccc(OC)c21 | 17 | -14 | -2 | 4 | ?
Cc1ccc(C2C(C#N)=C(N)SC(N)=C2C#N)c(C)c1 | 3 | 6 | 0 | 3 | +
O=c1[nH]c(=O)n(-c2ccc(F)cc2)c2c1C(C(F)(F)F)(C(F)(F)F)N=C(c1ccc(F)cc1)N2 | 12 | -2 | -1 | 5 | i
COc1ccc(N2CCN(C(=O)c3ccc(Br)cc3)CC2)c([N+](=O)[O-])c1 | 1 | 72* | -2 | 3 | i
CN1CCC(N(C)C(=O)c2cc(-c3ccc(F)cc3)nc3ccccc23)CC1 | 53 | 2 | 0 | 5 | i
Cn1c(SCC(=O)Nc2cccc(C(=O)O)c2)nnc1-c1cc2cc(Br)ccc2o1 | -2 | -10 | 5 | -2 | i
O=C(NC1CCCC1)N[C@@H]1CC[C@@H](CC(=O)N2CCOCC2)O[C@@H]1CO | -1 | -1 | / | / | i
O=C(CSc1nc2ccsc2c(=O)n1NC(=O)c1ccccc1)NCc1ccco1 | 1 | -8 | 0 | -2 | i
CCOC(=O)c1ccc(N/C=C\C(=O)c2cccc(OC)c2)cc1 | -2 | 7 | 9.4* | -6 | i
Cc1cnc(C(=O)N(CC(C)C)c2c(N)n(CC(C)C)c(=O)[nH]c2=O)cn1 | 3 | -7 | 0 | -3 | i
CCCC(=O)Nc1ccc(C(=O)COC(=O)c2cc(C)oc2C)cc1 | 0 | -10 | -1 | -4 | i
Cc1ccccc1NC(=O)C(=O)c1cn(C)c2ccccc12 | -5 | 7 | 12* | -3 | i
O=S1(=O)N[C@@H](Cc2ccccc2)COc2ccc(Cl)cc21 | -3 | 1 | -1 | 0 | i
O=c1cc(N=Nc2ccc(Cl)cc2)[nH]c(=O)[nH]1 | 77* | -2 | 1 | 24 | ?
COc1cc(CNCc2ccccn2)ccc1OCc1ccc(Cl)cc1Cl | 18 | -9 | 9.2* | 30* | i
SMILES | Exocytosis inh | EBI2 block | MC4R ag barr | MC4R antagonist | Myeloid diff 2
CCN(CC)C(=O)c1cccc(-c2csc(C(O)c3ccco3)n2)c1 (stereo not drawn) | 1 | -3 | 1 | 1 | +
O=C1CC(Sc2nnc(-c3ccccc3)o2)C(=O)N1c1ccccc1 (stereo not drawn) | 66* | 0 | -2 | 9 | i
CS(=O)(=O)Nc1ccc(C(=O)Nc2ccc3ccccc3c2)cc1 | 8 | 14 | -1 | 3 | ?
Cc1ccc(-c2csc3ncnc(SCc4ccc(C(=O)O)cc4)c23)cc1 | -1 | 9 | -1 | -10 | i
O=C(Cn1ccc2cc(S(=O)(=O)N3CCCC3)ccc21)NCCc1ccccc1 | -24 | 0 | 0 | 0 | i
Cc1cc(C)cc(N(CC(=O)NCCSc2ccccn2)S(=O)(=O)c2ccccc2)c1 | -3 | -9 | 0 | 5 | i
c1cc2nc(C34CC5CC(CC(C5)C3)C4)[nH]c2cn1 | 0 | -27 | -1 | 4 | +
COc1ccc(-c2csc(NC(=O)CCS(=O)(=O)c3ccccc3)n2)c(OC)c1 | 1 | 6 | 1 | 4 | +
CCn1cc(C(=O)NCc2ccco2)c(=O)c2cc(S(=O)(=O)N3CC(C)CC(C)C3)ccc21 (stereo not drawn) | -2 | 8 | -1 | 8 | +
COC(=O)c1ccccc1N/C=C1\CCc2c(c(C)nn2-c2ccccn2)C1=O | 65* | 5 | -1 | -10 | i
COc1ccc(-c2nc3c4ccccc4ccn3c2CC2CCCCC2)cc1OC | 1 | 9 | / | / | +
CCOc1ccc(C(C)=O)cc1N1C(=O)C2C3C=CC(O3)C2C1=O (stereo not drawn) | 105* | 5 | 0 | -7 | i
COc1cccc(CNC(=O)N2CCN(S(=O)(=O)c3ccc(C)cc3)CC2)c1 | 16 | -4 | 1 | 5 | i
CC(=O)Nc1cc(-c2ccc(N3CCN(C)CC3)cc2)cn2c(-c3ccccc3)cnc12 | 19 | 14 | 0 | -6 | i
Cc1nc(NCc2ccccn2)c2c3c(sc2n1)CCCC3 | -2 | 6 | 0 | 4 | +
Cc1ccccc1-c1cc2nc(NCc3ccc(N(C)C)cc3)n(C)c(=O)c2s1 | 6 | 17 | 0 | 18 | i
O=C(CN(Cc1ccc(F)cc1)C(=O)CCC(=O)Nc1nccs1)NCC1CCCO1 (stereo not drawn) | -10 | -12 | -1 | -4 | +
Cc1cccc(CSc2nc3nc(C)cc(C)n3n2)c1 | 2 | -5 | -1 | -12 | +
O=C(Nc1cccc(-c2nc3cccnc3s2)c1)c1ccc(Cl)nc1 | 4 | -1 | 8.6* | 3 | i
Cc1ccc(S(=O)(=O)CCc2nnc(NC(=O)c3cnccn3)s2)cc1 | 2 | -4 | 0 | -8 | i
O=[N+]([O-])c1cc([N+](=O)[O-])c2cc3ccccc3nc2c1 | 13 | 70* | -2 | 6 | ?
CCN(CC)CCNC(=O)C(Cl)=C1C(Cl)=C(Cl)C(Cl)=C1Cl | 2 | -47 | -3 | -1 | i
CCOC(=O)C1CCCN(C(=O)c2oc3ccccc3c2C)CC1 (stereo not drawn) | -4 | 18 | -1 | -2 | i
CCCN1C(=O)c2ccccc2NC1c1cc(OC)c(OC)c(OC)c1 (stereo not drawn) | 2 | -2 | -2 | 7 | i
O=C(/C=C/c1ccccc1)Nc1ccc(N2CCCCC2)cc1 | -1 | 25 | 5 | 11 | i
